Test results published in ChEMBL document CHEMBL4385626, “SAR optimization studies on modified salicylamides as a potential treatment for acute myeloid leukemia through inhibition of the CREB pathway” (Bioorg Med Chem Lett, 2019).

Assays:
Type in all cases: functional, cell-based
[1] = test system: HL-60; test: Cytotoxicity against human HL60 cells incubated for 3 days by CellTiter-Glo luminescent assay; settings: HL-60, 72 h
In short: (§1)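 CellTiter-Glo viability read-out on leukemia cell lines. IC50 reported as the average of triplicates.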

[2] = test system: KG-1; test: Cytotoxicity against human KG1 cells incubated for 3 days by CellTiter-Glo luminescent assay; settings: KG-1, 72 h; in short: as §1
[3] = test system: NALM-6; test: Cytotoxicity against human NALM6 cells incubated for 3 days by CellTiter-Glo luminescent assay; settings: NALM-6, 72 h; in short: as §1
[4] = test system: Jurkat; test: Cytotoxicity against human Jurkat cells incubated for 3 days by CellTiter-Glo luminescent assay; settings: 72 h; in short: as §1

N#Cc1cccc(NC(=O)c2cc(F)ccc2O)c1
IC50 [1]: 7750 nM
IC50 [2]: 9100 nM

O=C(Nc1ccc(C(F)(F)F)cc1)c1ccc(C(F)(F)F)cc1O
IC50 [3]: 1120 nM
IC50 [4]: 820 nM
IC50 [1]: 380 nM
IC50 [2]: 780 nM

N#Cc1ccc(NC(=O)c2c(O)cccc2F)cc1
IC50 [1]: > 10000 nM
IC50 [2]: > 10000 nM

O=C(Nc1ccc([N+](=O)[O-])cc1)c1cc(F)ccc1O
IC50 [3]: 2080 nM
IC50 [4]: 940 nM
IC50 [1]: 520 nM
IC50 [2]: 1100 nM

N#Cc1ccc(NC(=O)c2ccccc2O)cc1
IC50 [1]: 4620 nM
IC50 [2]: 5370 nM

CC(=O)Oc1cc2ccccc2cc1C(=O)Nc1ccc(C#N)cc1
IC50 [1]: 1690 nM
IC50 [2]: 1700 nM

O=C(Nc1ccc(OC(F)(F)F)cc1)c1cc(F)ccc1O
IC50 [3]: 1210 nM
IC50 [4]: 810 nM
IC50 [1]: 850 nM
IC50 [2]: 780 nM

O=C(Nc1ccc(C(F)(F)F)cc1)c1cc(Br)c(-c2ccccc2)cc1O
IC50 [3]: 1000 nM
IC50 [4]: 740 nM
IC50 [1]: 540 nM
IC50 [2]: 400 nM

N#Cc1ccc(NC(=O)c2c(O)ccc3ccccc23)cc1
IC50 [1]: 4430 nM
IC50 [2]: 3760 nM

N#Cc1ccc(NC(=O)c2ccc3ccccc3c2O)cc1
IC50 [1]: 3410 nM
IC50 [2]: 2720 nM

N#Cc1ccc(NC(=O)c2ccc[nH]c2=O)cc1
IC50 [1]: > 10000 nM
IC50 [2]: > 10000 nM

N#Cc1ccc(NC(=O)c2ccc(Br)cc2O)c(Cl)c1
IC50 [3]: 1860 nM
IC50 [4]: 750 nM
IC50 [1]: 730 nM
IC50 [2]: 790 nM

O=C(Nc1ccc(C(F)(F)F)cc1)c1ccc2cccnc2c1O
IC50 [3]: 380 nM
IC50 [4]: 550 nM
IC50 [1]: 680 nM
IC50 [2]: 3510 nM

O=C(Nc1ccc(Cl)cc1)c1ccc2cccnc2c1O
IC50 [3]: 380 nM
IC50 [4]: 510 nM
IC50 [1]: 630 nM
IC50 [2]: 3300 nM

O=C(Nc1cc(C(F)(F)F)cc(C(F)(F)F)c1)c1cc(Cl)c(-c2ccccc2)cc1O
IC50 [3]: 560 nM
IC50 [4]: 540 nM
IC50 [1]: 790 nM
IC50 [2]: 430 nM

O=C(Nc1ccc(Cl)c(C(F)(F)F)c1)c1cc(F)ccc1O
IC50 [3]: 970 nM
IC50 [4]: 530 nM
IC50 [1]: 600 nM
IC50 [2]: 540 nM

O=C(Nc1ccc(OC(F)(F)F)c(Cl)c1)c1cc(F)ccc1O
IC50 [3]: 1000 nM
IC50 [4]: 700 nM
IC50 [1]: 550 nM
IC50 [2]: 370 nM

N#Cc1ccc(Nc2n[nH]c3ccccc23)cc1
IC50 [1]: > 10000 nM
IC50 [2]: > 10000 nM

O=C(Nc1ccc(C(F)(F)F)c(Cl)c1)c1cc(Cl)ccc1O
IC50 [3]: 1220 nM
IC50 [4]: 690 nM
IC50 [1]: 460 nM
IC50 [2]: 450 nM

N#Cc1ccc(NC(=O)c2cc(Cl)ccc2O)c(Cl)c1
IC50 [3]: 730 nM
IC50 [4]: 620 nM
IC50 [1]: 500 nM
IC50 [2]: 860 nM

N#Cc1ccc(NC(=O)c2ccc(F)cc2O)cc1
IC50 [1]: 1380 nM
IC50 [2]: 3150 nM

O=C(Nc1cc(Cl)cc(Cl)c1)c1cc(F)ccc1O
IC50 [3]: 1440 nM
IC50 [4]: 710 nM
IC50 [1]: 600 nM
IC50 [2]: 780 nM

N#Cc1ccc(NC(=O)c2cccc3cc[nH]c23)cc1
IC50 [1]: > 10000 nM
IC50 [2]: > 10000 nM

O=C(Nc1ccc(Cl)cc1Cl)c1ccc2cccnc2c1O
IC50 [3]: 450 nM
IC50 [4]: 430 nM
IC50 [1]: 610 nM
IC50 [2]: 3560 nM

O=C(Nc1cccc(OC(F)(F)F)c1)c1cc(F)ccc1O
IC50 [3]: 1370 nM
IC50 [4]: 700 nM
IC50 [1]: 730 nM
IC50 [2]: 830 nM

O=C(Nc1ccc(C(F)(F)F)cc1)c1cc(Br)c(F)cc1O
IC50 [3]: 1300 nM
IC50 [4]: 880 nM
IC50 [1]: 450 nM
IC50 [2]: 820 nM

Cc1ccc(O)c(C(=O)Nc2ccc(C#N)cc2)c1
IC50 [1]: 3920 nM
IC50 [2]: 3370 nM

COc1ccc(C(=O)Nc2ccc(C#N)cc2)c(O)c1
IC50 [1]: 5470 nM
IC50 [2]: 5430 nM

N#Cc1ccc(NC(=O)c2ccc(Br)cc2O)cc1Cl
IC50 [3]: 920 nM
IC50 [4]: 750 nM
IC50 [1]: 440 nM
IC50 [2]: 960 nM

N#Cc1ccc(NC(=O)c2cc(-c3cccnc3)ccc2O)cc1
IC50 [1]: 7960 nM
IC50 [2]: 8330 nM

N#Cc1ccc(NC(=O)c2ccc(Cl)cc2O)cc1
IC50 [1]: 1300 nM
IC50 [2]: 1920 nM

O=C(Nc1cc(C(F)(F)F)cc(C(F)(F)F)c1)c1cc(Cl)c(F)cc1O
IC50 [3]: 2130 nM
IC50 [4]: 730 nM
IC50 [1]: 430 nM
IC50 [2]: 470 nM

N#Cc1cc(Cl)ccc1NC(=O)c1ccc2cccnc2c1O
IC50 [3]: 280 nM
IC50 [4]: 170 nM
IC50 [1]: 790 nM
IC50 [2]: 3540 nM

O=C(Nc1cc(C(F)(F)F)cc(C(F)(F)F)c1)c1cc(Br)c(F)cc1O
IC50 [3]: 950 nM
IC50 [4]: 700 nM
IC50 [1]: 250 nM
IC50 [2]: 510 nM

O=C(Nc1ccc(Br)c(Cl)c1)c1cc(F)ccc1O
IC50 [3]: 1250 nM
IC50 [4]: 860 nM
IC50 [1]: 600 nM
IC50 [2]: 670 nM

CN(C(=O)c1cc(F)ccc1O)c1ccc(C#N)cc1
IC50 [1]: > 10000 nM
IC50 [2]: > 10000 nM

N#Cc1ccc(NC(=O)c2cc(-c3ccncc3)ccc2O)cc1
IC50 [1]: 5410 nM
IC50 [2]: 7990 nM

O=C(Nc1ccc(C(F)(F)F)cc1)c1ccc(Br)cc1O
IC50 [3]: 690 nM
IC50 [4]: 500 nM
IC50 [1]: 360 nM
IC50 [2]: 340 nM

O=C(Nc1ccc(C(F)(F)F)cc1)c1ccc(F)cc1O
IC50 [3]: 1530 nM
IC50 [4]: 800 nM
IC50 [1]: 680 nM
IC50 [2]: 740 nM

COc1cccc(C(=O)Nc2ccc(C#N)cc2)c1O
IC50 [1]: > 10000 nM
IC50 [2]: > 10000 nM

N#Cc1ccc(NC(=O)c2cc(-c3ccccc3)ccc2O)cc1
IC50 [1]: 1350 nM
IC50 [2]: 1300 nM

O=C(Nc1cc(C(F)(F)F)cc(C(F)(F)F)c1)c1ccc(Br)cc1O
IC50 [3]: 1200 nM
IC50 [4]: 930 nM
IC50 [1]: 270 nM
IC50 [2]: 830 nM

O=C(Nc1ccc(OC(F)(F)F)c(Cl)c1)c1cc(Cl)ccc1O
IC50 [3]: 1050 nM
IC50 [4]: 840 nM
IC50 [1]: 450 nM
IC50 [2]: 460 nM

O=C(Nc1ccc(C(F)(F)F)cc1)c1ccc(Cl)cc1O
IC50 [3]: 1180 nM
IC50 [4]: 670 nM
IC50 [1]: 630 nM
IC50 [2]: 580 nM

O=C(Nc1ccccc1)c1cc(F)ccc1O
IC50 [1]: > 10000 nM
IC50 [2]: > 10000 nM

N#Cc1ccc(NC(=O)c2cccc(F)c2O)cc1
IC50 [1]: 5390 nM
IC50 [2]: 9690 nM

O=C(Nc1cc(F)cc(F)c1)c1ccc2cccnc2c1O
IC50 [3]: 310 nM
IC50 [4]: 430 nM
IC50 [1]: 510 nM
IC50 [2]: 3340 nM

O=C(Nc1ccc(C(F)(F)F)cc1)c1cc(Br)ccc1O
IC50 [3]: 1090 nM
IC50 [4]: 620 nM
IC50 [1]: 580 nM
IC50 [2]: 610 nM

N#Cc1ccc(NC(=O)c2cc(Cc3ccccc3)ccc2O)cc1
IC50 [1]: 1740 nM
IC50 [2]: 1930 nM

N#Cc1ccc(CC(=O)c2cc(F)ccc2O)cc1
IC50 [1]: > 10000 nM
IC50 [2]: > 10000 nM

N#Cc1ccc(NC(=O)c2cc(F)ccc2O)cc1
IC50 [1]: 1420 nM
IC50 [2]: 2670 nM

O=C(Nc1ccc(C(F)(F)F)cc1)c1cc(Cl)ccc1O
IC50 [3]: 1210 nM
IC50 [4]: 710 nM
IC50 [1]: 510 nM
IC50 [2]: 740 nM

N#Cc1ccc(NC(=O)c2cc(Br)c(-c3ccccc3)cc2O)cc1
IC50 [1]: 700 nM
IC50 [2]: 850 nM

Cc1cccc(O)c1C(=O)Nc1ccc(C#N)cc1
IC50 [1]: 6860 nM
IC50 [2]: 7940 nM

O=C(Nc1ccc(Cl)cc1Cl)c1cc(F)ccc1O
IC50 [3]: 1620 nM
IC50 [4]: 880 nM
IC50 [1]: 890 nM
IC50 [2]: 850 nM

Cc1ccc(C(=O)Nc2ccc(C#N)cc2)c(O)c1
IC50 [1]: 2420 nM
IC50 [2]: 2560 nM

O=C(Nc1ccc(Cl)c(Cl)c1)c1cc(F)ccc1O
IC50 [3]: 1370 nM
IC50 [4]: 670 nM
IC50 [1]: 660 nM
IC50 [2]: 760 nM

N#Cc1ccc(NC(=O)c2ccc(C(F)(F)F)cc2O)cc1
IC50 [1]: 1030 nM
IC50 [2]: 1440 nM

N#Cc1ccc(NC(=O)c2cccc(Br)c2O)cc1
IC50 [1]: 2910 nM
IC50 [2]: 3260 nM

N#Cc1ccc(NC(=O)c2ccc(-c3ccncc3)cc2O)cc1
IC50 [1]: 7090 nM
IC50 [2]: 8840 nM

N#Cc1ccc(NC(=O)c2cc(Br)c3cccnc3c2O)cc1
IC50 [3]: 210 nM
IC50 [4]: 230 nM
IC50 [1]: 330 nM

O=C(Nc1cccc(C(F)(F)F)c1)c1cc(F)ccc1O
IC50 [3]: 1800 nM
IC50 [4]: 840 nM
IC50 [1]: 970 nM
IC50 [2]: 1010 nM

O=C(Nc1ccc(OC(F)(F)F)c(Cl)c1)c1ccc(C(F)(F)F)cc1O
IC50 [3]: 950 nM
IC50 [4]: 790 nM
IC50 [1]: 380 nM
IC50 [2]: 640 nM

Cc1cc(C#N)ccc1NC(=O)c1ccc2cccnc2c1O
IC50 [3]: 230 nM
IC50 [4]: 270 nM
IC50 [1]: 710 nM
IC50 [2]: 3240 nM

N#Cc1ccc(NC(=O)c2ccc3cccnc3c2O)c(Cl)c1
IC50 [3]: 420 nM
IC50 [4]: 550 nM
IC50 [1]: 910 nM
IC50 [2]: 3670 nM

O=C(Nc1ccc(C(F)(F)F)cc1)c1cc(F)ccc1O
IC50 [3]: 2090 nM
IC50 [4]: 580 nM
IC50 [1]: 490 nM
IC50 [2]: 1700 nM

O=C(Nc1ccc(C(F)(F)F)cc1)c1cc(Cl)c(-c2ccccc2)cc1O
IC50 [3]: 800 nM
IC50 [4]: 1160 nM
IC50 [1]: 490 nM
IC50 [2]: 770 nM

CS(=O)(=O)Nc1ccc(Cl)cc1C(=O)Nc1ccc(C#N)cc1
IC50 [1]: > 10000 nM
IC50 [2]: > 10000 nM

N#Cc1ccc(NC(=O)c2ccc(-c3cccnc3)cc2O)cc1
IC50 [1]: 6660 nM
IC50 [2]: 7940 nM

N#Cc1ccc(NS(=O)(=O)c2cc(F)ccc2O)cc1
IC50 [1]: > 10000 nM
IC50 [2]: > 10000 nM

N#Cc1ccc(NC(=O)c2ccc(-c3ccccc3)cc2O)cc1
IC50 [1]: 700 nM
IC50 [2]: 410 nM

N#Cc1ccc(NC(=O)c2cc(Cl)c(-c3ccccc3)cc2O)cc1
IC50 [1]: 520 nM
IC50 [2]: 480 nM

Cc1cccc(C(=O)Nc2ccc(C#N)cc2)c1O
IC50 [1]: > 10000 nM
IC50 [2]: 8980 nM

COc1cc2ccccc2cc1C(=O)Nc1ccc(C#N)cc1
IC50 [1]: > 10000 nM
IC50 [2]: > 10000 nM

N#Cc1ccc2nc(-c3ccccc3O)[nH]c2c1
IC50 [1]: > 10000 nM
IC50 [2]: > 10000 nM

N#Cc1ccc(NC(=O)c2ccc(Br)cc2O)cc1
IC50 [1]: 1210 nM
IC50 [2]: 1450 nM

N#Cc1ccc(NC(=O)c2cc(C(F)(F)F)ccc2O)cc1
IC50 [1]: 3120 nM
IC50 [2]: 4810 nM
